Screening results: PubChem BioAssay, several laboratories
Most compounds without a hit are left out; they make up all but 4.3% or so of the library.
SMARCA2 act: SMARCA2 function activation, primary screen | activation, % at 9.1 µM | MG213 cells, MMTV-luciferase reporter, dexamethasone, overnight | hit rate 1% among 370,000; in the data active = activation above about 7.8%
Yeast superoxide: caloric restriction mimetics inhibiting age-related superoxide in yeast. superoxide response (% of plate mean), % at 10 µM. AID 2690. S. cerevisiae aged cells, superoxide DHE fluorescence; active compounds read low. hit rate 0.18% among 330,000;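 active = superoxide response under a set limit, about three screen SD below normal, cut at about 65% in these data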;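 note: yeast aged for seven days with compound at 30 °C before DHE staining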
AHR act: human AHR activation. hit rate 2.5% among 320,000. AHR-responsive luciferase reporter cells, luminescence. activation, % at 5 µM. P35869; in the data active = activation above about 47%
Hep lipid drop: modulators of hepatic lipid droplet formation. hit rate 0.4% among 240,000. AML12 mouse hepatocytes, oleate lipid droplets, BODIPY imaging. inhibition, % at 6.5 µM;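 active = lipid droplet intensity inhibited by at least 50%, with more than 500 cells counted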
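material = mouse AML12 hepatocyte cell line, fixed after treatment | also added = 100 µM oleic acid challenge | doses = compound at 6.5 µM only | schedule = overnight exposure | technique = Image-based BODIPY and DAPI two-channel analysis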
SR-BI DiI-HDL act: enhances SR-BI lipid uptake from DiI-HDL. CHO ldlA[mSR-BI] cells, DiI-HDL uptake fluorescence, 3 h; 100 = double the neutral-control signal. activation, % at 12.5 µM. hit rate 0.096% among 320,000. AID 504775;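 active = mean replicate activation of at least 60% and every replicate at or above 60%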
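System: CHO ldlA[mSR-BI] cells / Medium: HEPES-buffered (25 mM, pH 7.4) F12 plus 0.5% BSA / Probe or stimulus: labelled HDL, 10 µg/mL / Doses: single compound concentration, delivered by pin transfer / Schedule: 3 h, 37 °C / Measured by: DiI fluorescence, bottom read / Measure: cell-associated DiI fluorescence as measure of HDL uptake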
SR-BI HDL uptake: inhibitors of mouse SR-BI mediated HDL lipid uptake | Q61009 | ldlA[mSR-BI] CHO cells, DiI-HDL uptake fluorescence, 3 h | inhibition, % at 12.5 µM | hit rate 0.96% among 320,000;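 active = mean replicate inhibition of at least 70% and a set share of replicates each scoring 70 or more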
Target sequence (Q61009 whole entry, looked up): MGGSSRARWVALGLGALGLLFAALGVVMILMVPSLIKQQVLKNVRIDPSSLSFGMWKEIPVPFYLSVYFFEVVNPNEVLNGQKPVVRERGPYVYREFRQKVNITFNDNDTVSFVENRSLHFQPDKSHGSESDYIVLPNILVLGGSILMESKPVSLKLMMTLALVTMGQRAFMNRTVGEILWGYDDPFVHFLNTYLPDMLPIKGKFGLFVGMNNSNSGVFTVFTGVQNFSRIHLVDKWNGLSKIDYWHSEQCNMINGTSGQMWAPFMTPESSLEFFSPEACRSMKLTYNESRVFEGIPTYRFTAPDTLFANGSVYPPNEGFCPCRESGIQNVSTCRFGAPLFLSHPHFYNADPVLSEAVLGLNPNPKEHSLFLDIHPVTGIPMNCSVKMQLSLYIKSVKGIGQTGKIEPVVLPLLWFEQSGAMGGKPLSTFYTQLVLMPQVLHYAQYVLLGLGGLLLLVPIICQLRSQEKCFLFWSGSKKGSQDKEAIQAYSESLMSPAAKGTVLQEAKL
SMARCA2 conf: SMARCA2 activation, confirmation screen | shares compounds with SMARCA2 act | MG213 cells, MMTV-luciferase with dexamethasone, luminescence, overnight; MG213 cells expressing E1A, Rb sequestered; DMSO wells 0%, reference activator 100% | activation, % at 9.1 µM | hit rate 30% among 3,500 | AID 652260;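 active = activation above its plate's cutoff, the mean activation of tested wells plus 3 SD, cut at about 7.9% in these data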
GAL4-VP16 Luc: activates GAL4-VP16 luciferase, flagging SMARCA2 activator hits | shares compounds with SMARCA2 act | HEK293 GAL4-VP16 pG5luc reporter, luciferase luminescence; scaled: DMSO wells 0%, SAHA wells 100% | activation, % at 9.1 µM | hit rate 41% among 3,500;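 active = activation above the solvent-only control well mean plus 3 SD, averaged across control plates, cut at about 5.2% in these data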
Large screens that a line does not name were inactive (follow-up assays come after a bar, where shown); ! = a repeat was not active.

CCNC(=S)N/N=C/c1c(Cl)cccc1Cl	none
O=C(NCc1ccccc1)[C@H]1CCCN1C(=O)[C@H]1CCCN1C(=O)c1ccc(F)c(F)c1	none (no result: Yeast superoxide, AHR act, Hep lipid drop, SR-BI DiI-HDL act, SR-BI HDL uptake)
Cc1cc(C)c(C#N)c(SCc2cc3c(cc2Cl)OCO3)n1	SMARCA2 act 13.1 (no result: Hep lipid drop) | SMARCA2 conf inactive | GAL4-VP16 Luc inactive
CC1C/C(=N/NC(=O)c2cccc(F)c2)c2ccc(O)cc2C1 (stereo unspecified)	SMARCA2 act 9.2 | SMARCA2 conf inactive | GAL4-VP16 Luc inactive
O=C(NC1=NCCS1)c1cccc(Br)c1	SMARCA2 act 12 (no result: Hep lipid drop) | SMARCA2 conf 17 | GAL4-VP16 Luc 7.0
CCN(C(=O)CSc1nc2n[nH]c(C)c2c(=N)n1-c1ccc(Cl)c(C)c1)c1cccc(C)c1	none
COc1cc(C=Nn2c(-c3cc(-c4ccccc4)n[nH]3)n[nH]c2=S)ccc1OC(C)=O	SMARCA2 act 14 (no result: Yeast superoxide, AHR act, Hep lipid drop, SR-BI DiI-HDL act, SR-BI HDL uptake) | SMARCA2 conf 10 | GAL4-VP16 Luc inactive
O=C(Nc1ccc(CCC(=O)N2CCCC2)cc1)c1ncn[nH]1	SMARCA2 act 8.2 (no result: Hep lipid drop) | SMARCA2 conf inactive | GAL4-VP16 Luc inactive
Cc1nc2c(C(=O)NCCC(C)C)c[nH]n2c(=O)c1Cl	SMARCA2 act 9.5 | SMARCA2 conf inactive | GAL4-VP16 Luc inactive
COc1ccc(N(CCCN2C(=O)c3cccc4cccc(c34)C2=O)C(=O)c2ccncc2)cc1	SMARCA2 act 8.0, AHR act 76 | SMARCA2 conf inactive | GAL4-VP16 Luc inactive
CNC(=O)NC(=S)NC(=O)c1ccc(OC)cc1	SMARCA2 act 10 (no result: Hep lipid drop) | SMARCA2 conf inactive | GAL4-VP16 Luc inactive
Cc1ccc(-c2nc(NCc3ccco3)c3ccccc3n2)cc1	none
CC(=O)Nc1cc(C(=O)OCC(=O)c2ccccc2)ccc1C	SMARCA2 act 8.3 | SMARCA2 conf inactive | GAL4-VP16 Luc 10.0
O=C([C@@H]1C[C@H]1c1ccccc1)N1CCC(Oc2cccnc2)CC1	none (no result: Yeast superoxide, AHR act, Hep lipid drop, SR-BI DiI-HDL act, SR-BI HDL uptake)
C[C@H]1O[C@@H](n2c3ccc(Cl)cc3c3ccc4c5cc(Cl)ccc5[nH]c4c32)[C@H](O)[C@H](O)[C@H]1O	none (no result: Yeast superoxide, AHR act, Hep lipid drop, SR-BI DiI-HDL act, SR-BI HDL uptake)
CCCCOc1ccc(C(=O)NC2CCCCN(Cc3cccc(C(F)(F)F)c3)C2=O)cc1 (stereo unspecified)	none (no result: Yeast superoxide, AHR act, Hep lipid drop, SR-BI DiI-HDL act, SR-BI HDL uptake)
Cc1cc(NC(=O)Nc2ccccc2Cl)no1	none
O=C(O)c1ccc(-c2sc(Nc3ccccc3)n[n+]2-c2ccccc2)cc1	none (no result: Hep lipid drop)
COc1ccccc1NS(=O)(=O)c1ccccc1C#N	none
O=c1c2c(nc3cc(-c4cccc(Cl)c4)[nH]n13)CCC2	SMARCA2 act 10 (no result: Hep lipid drop) | SMARCA2 conf 16 | GAL4-VP16 Luc 13
Nc1ccc(S(=O)(=O)Nc2cnc3c(Cl)cccc3n2)cc1	SMARCA2 act 9.1 (no result: Yeast superoxide, AHR act, Hep lipid drop) | SMARCA2 conf 31 | GAL4-VP16 Luc inactive
Cc1ccc(C(=O)N(C)[C@H]2C[C@H]3c4[nH]c5c(-c6cccc(C)c6)cccc5c4CCN3C[C@H]2[C@H](C)O)cc1	none (no result: Yeast superoxide, AHR act, Hep lipid drop, SR-BI DiI-HDL act, SR-BI HDL uptake)
COC(=O)/C=C1\C(=O)N(c2nc3ccccc3s2)C(=S)N1c1ccc(F)cc1	SMARCA2 act 8.6 (no result: Hep lipid drop) | SMARCA2 conf inactive | GAL4-VP16 Luc inactive
CCOC(=O)COn1c2c(c3c4no[n+]([O-])c4ccc31)CCCC2	none
CCOC(=O)N1CCC(NC(=O)c2cc(-c3ccc(OC)cc3)nc3ccccc23)CC1	none
CCc1cc2ccc(OC)cc2nc1SCC(=O)NNC(C)=O	none
CCNC(=O)CSc1nnc(-c2cccc(S(=O)(=O)N(CC)CC)c2)n1CCc1ccccc1	SMARCA2 act 8.9 (no result: Hep lipid drop) | SMARCA2 conf inactive | GAL4-VP16 Luc inactive
COC(=O)[C@]12C[C@H](CC(=O)N3CCC(c4ccccc4)CC3)C(=O)N(Cc3ccc(Cl)cc3Cl)C1=C[C@H](C(C)(C)C)O[C@@H]2C	none (no result: Yeast superoxide, AHR act, Hep lipid drop, SR-BI DiI-HDL act, SR-BI HDL uptake)
CCCCNC(=O)C[C@H]1C[C@@]2(C(=O)OC)C(=C[C@H](C(C)(C)C)O[C@@H]2C)N(Cc2ccc3c(c2)OCO3)C1=O	none (no result: Yeast superoxide, AHR act, Hep lipid drop, SR-BI DiI-HDL act, SR-BI HDL uptake)
CC(C)C[C@H]1COc2cccc(N3CCOCC3)c2S(=O)(=O)N1	none (no result: Yeast superoxide, AHR act, Hep lipid drop, SR-BI DiI-HDL act, SR-BI HDL uptake)
